According to PMC2773749 (Biochemistry, 2009):

What was measured:
β-lactamase = β-lactamase (Enterobacter cloacae, UniProt P05364); experiment: β-Lactamase promiscuous inhibitor assay; format: biochemical; conditions: in the absence of Triton X-100
K18PL tau [1] = biological target: T1, K18PL tau (Homo sapiens, UniProt P10636, P618L); experiment: Primary qHTS K18PL tau fibrillization, ThT fluorescence readout; format: biochemical; conditions: for 1° ThT Screen Curve class / 1° ThT Screen Log IC50: ThT fluorescence; for 1° ThT Screen Log IC50: printed as Log IC50; for 1° ThT Screen % Inhib: maximum % inhibition of ThT fluorescence
T1 sequence (P10636 561-686 P618L): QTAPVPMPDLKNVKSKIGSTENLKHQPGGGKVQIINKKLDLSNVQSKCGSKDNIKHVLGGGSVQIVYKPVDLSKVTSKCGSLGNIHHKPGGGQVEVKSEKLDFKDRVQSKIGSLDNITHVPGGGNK
Summary of the method: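 Screen used K18PL tau (15 µM) with Alexa Red-labelled K18PL and 40 µM heparin stock, plus compound at six five-fold dilutions (56 µM–18 nM), run 6 h at 37°C. ThT was added (12.5 µM final, 100 mM glycine pH 8.5) for 1 h at room temperature; read ex 450/em 510 nm. Percent inhibition was computed versus median K18KD and DMSO controls, then pattern-corrected, with concentration-response curves fitted and classified. Single determinations per concentration.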

K18PL tau [2] = biological target: T1, K18PL tau; experiment: Primary qHTS K18PL tau assembly, fluorescence polarization; format: biochemical; conditions: for 1° FP Screen Log IC50: printed as Log IC50; for 1° FP Screen % Inhib: maximum % inhibition of FP
Summary of the method: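 K18PL (30 µM stock with 0.24 µM Alexa Red-labelled K18PL) received compound at six five-fold dilutions (56 µM–18 nM), then heparin, and incubated 6 h at 37°C. FP was read after ThT (ex 555, em 632 nm, P/S channels); mP = 1000*(S−G*P)/(S+G*P), G = 1. Inhibition was normalised to non-fibrillizing K18KD and DMSO wells, pattern-corrected, and curve-fitted and classified. Single determinations.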

[3] = Activity in other PubChem / NIH Chemical Genomics Center screens
[4] = Alexa Red total fluorescence; conditions: percent inhibition of Alexa Red total fluorescence
Summary of the method: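 Alexa Red total fluorescence was computed from the qHTS FP S and P channel readings as TF = S + 2*P. It was expressed as a percentage of the DMSO control value, with values >30% flagged as potential fluorescence interference.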

K18PL tau [5] = biological target: T1, K18PL tau; experiment: Repeat K18PL tau ThT fluorescence assay; format: biochemical; conditions: repeat testing of screening hits, maximum percent inhibition
Summary of the method: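 Retesting of K18PL heparin-induced fibrillization used duplicate samples at each concentration, with the highest tested concentration 80 µM. ThT was read at 12.5 µM final in 100 mM glycine, pH 8.5, with excitation 450 nm and emission 510 nm. IC50 and percent inhibition at the top concentration were derived.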

full-length tau40 = full-length tau40 (Homo sapiens, UniProt P10636); experiment: Tau40 ThT fluorescence assay; format: biochemical; conditions: inhibition of ThT fluorescence, compound 50 µM
Chain of full-length tau40 (P10636 1-441 isoform P10636-8): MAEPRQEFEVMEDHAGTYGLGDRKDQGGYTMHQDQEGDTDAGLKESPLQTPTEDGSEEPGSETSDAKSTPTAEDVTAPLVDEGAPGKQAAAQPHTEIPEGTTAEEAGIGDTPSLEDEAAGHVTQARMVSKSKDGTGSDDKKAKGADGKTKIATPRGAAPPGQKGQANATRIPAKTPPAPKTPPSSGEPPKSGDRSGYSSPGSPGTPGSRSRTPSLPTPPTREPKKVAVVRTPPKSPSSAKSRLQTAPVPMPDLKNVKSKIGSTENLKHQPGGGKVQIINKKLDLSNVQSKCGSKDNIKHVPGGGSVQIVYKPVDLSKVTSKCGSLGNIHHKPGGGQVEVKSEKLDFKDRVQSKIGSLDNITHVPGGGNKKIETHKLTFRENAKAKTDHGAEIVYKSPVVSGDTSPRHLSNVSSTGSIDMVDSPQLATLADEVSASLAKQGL

K18PL tau [6] = biological target: T1, K18PL tau; experiment: K18PL tau centrifugation; format: biochemical; conditions: compound 100 µM, Table 1 hits
Summary of the method: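 Heparin-induced K18PL fibrillization was run with test compound at a single concentration of 100 µM or with DMSO vehicle, then centrifuged to sediment fibrils. Supernatant and pellet fractions were analysed by SDS-PAGE, and the percentage of tau remaining in the soluble fraction was determined.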

Tau40 = Tau40 (Homo sapiens, UniProt P10636); experiment: SEC of Tau40 fibrillization reaction post-centrifugation supernatants; format: biochemical; conditions: 50 µM MLS000062428
Chain of Tau40 (P10636 1-441 isoform P10636-8): as above
Summary of the method: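 Tau40 (50 µM) was incubated with heparin (20 µM) ± test compound in 100 mM sodium acetate, pH 7.0, for 5 days at 37°C. A no-heparin control was included. Reactions were spun at 40,000 g for 30 min, and supernatants were run on Superdex 200 at 0.4 ml/minute. Void volume was set by blue dextran, with BSA and cytochrome c as markers.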

[7] = biological target: tau-mediated MT assembly (K18 tau, bovine brain tubulin) (Homo sapiens, UniProt P10636); experiment: Tau-mediated MT assembly assay; format: biochemical; conditions: 50 µM compound, 40 µM K18, 30 µM tubulin
Chain of tau-mediated MT assembly (K18 tau, bovine brain tubulin) (P10636 561-686): as the sequence (P10636 561-686 P618L) above, with L58P counted along it

Chain of β-lactamase (P05364 21-381): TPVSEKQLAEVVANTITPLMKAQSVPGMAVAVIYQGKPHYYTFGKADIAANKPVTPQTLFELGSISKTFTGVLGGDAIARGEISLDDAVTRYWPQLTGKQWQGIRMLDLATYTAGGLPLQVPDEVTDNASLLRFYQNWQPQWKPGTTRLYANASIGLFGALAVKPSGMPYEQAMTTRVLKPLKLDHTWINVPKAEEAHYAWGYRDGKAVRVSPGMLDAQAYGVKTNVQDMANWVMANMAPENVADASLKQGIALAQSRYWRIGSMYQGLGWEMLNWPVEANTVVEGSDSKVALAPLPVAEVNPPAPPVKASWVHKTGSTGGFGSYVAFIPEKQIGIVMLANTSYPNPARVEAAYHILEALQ

1° ThT Screen Curve class (K18PL tau [1])	1° ThT Screen Log IC50 (K18PL tau [1])	1° ThT Screen % Inhib (K18PL tau [1]) [%]	1° FP Screen Log IC50 (K18PL tau [2])	Repeat ThT Assay % Inhib (K18PL tau [5]) [%]	SMILES	promiscuity in other screens [3]	further results
–	–	–	–	–	NS(=O)(=O)c1cc(C(=O)O)c(NCc2ccco2)cc1Cl [Furosemide]	–	β-lactamase inhibition (β-lactamase): 3%
2.1	−5.0	80	−5.3	–	CCOC(=O)c1nn(-c2ccccc2)c(=O)c2c(N)scc12 [MLS000034832]	do not show signs of promiscuity	–
1.2	−5.4	65	−5.1	84	CCn1c(CSc2nccn2C)nc2cc(C(=O)O)ccc21 [MLS000058666]	–	1° FP Screen Curve class (K18PL tau [2]): 1.2; 1° FP Screen % Inhib (K18PL tau [2]): 41%; Total Fluor % Inhib [4]: <10%; Tau40 % Inhib (full-length tau40): 81%
2.1	−5.0	94	−5.0	97	CCOC(=O)c1nn(-c2ccc(OC)cc2)c(=O)c2c(N)scc12 [MLS000062428]	do not show signs of promiscuity	1° FP Screen Curve class (K18PL tau [2]): 2.2; 1° FP Screen % Inhib (K18PL tau [2]): 46%; Total Fluor % Inhib [4]: 49%; Centrifugation % Soluble (K18PL tau [6]): 80%; Tau40 % Inhib (full-length tau40): 64%; oligomeric tau species in post-centrifugation supernatant (Tau40; eluted in column void volume): detectable oligomeric species; amount of monomeric tau in post-centrifugation supernatant (Tau40; relative to untreated fibrillization reaction): appreciable increase
–	–	–	–	–	CC(=O)c1c(O)c(C)c(O)c(Cc2c(O)c3c(c(C(=O)/C=C/c4ccccc4)c2O)OC(C)(C)C=C3)c1O [Rottlerin]	–	β-lactamase inhibition (β-lactamase): 53%
–	–	–	–	–	CN(C)c1ccc2nc3ccc(=[N+](C)C)cc-3sc2c1 [methylene blue, reference compound]	active in a high percentage of PubChem screens	effect on tau-mediated tubulin polymerization [7]: significant diminution

SMILES	1° ThT Screen Curve class (K18PL tau [1])	1° ThT Screen Log IC50 (K18PL tau [1])	1° ThT Screen % Inhib (K18PL tau [1]) [%]	1° FP Screen Log IC50 (K18PL tau [2])	Repeat ThT Assay % Inhib (K18PL tau [5]) [%]	promiscuity in other screens [3]	further results
CN(C(=S)Nc1cccnc1)c1ccc(O)cc1 [MLS000339510]	–	−5.7	–	−5.5	–	–	–
CC(N)[C@H](O)c1ccc(O)c(O)c1 (stereo partly drawn) [NCGC00093795]	–	−5.5	–	−5.7	103	–	–
